The test system of data set [1] is Plasmodium berghei. The data set is described as follows: Antimalarial activity against liver stage of Plasmodium berghei infected in human Huh7 cells after 48 hrs by luciferase assay. The format is functional, organism-based. To be noted: Huh-7, 48 h.
The next data set relates to Huh-7. As to the kind of experiment: Cytotoxicity against human HuH7 cells assessed as cell viability by Alamar Blue assay. The format is cell-based. For orientation: Resazurin is reduced to fluorescent resorufin, in cell work by metabolically active cells.
For a further data set, the system named is Plasmodium falciparum. As to the kind of experiment: Antimalarial activity against chloroquine-resistant erythrocyte stage of Plasmodium falciparum W2 after 48 hrs. The format is functional, organism-based. The conditions noted are these: W2, 48 h.
Data set [2] relates to Plasmodium berghei. As to the kind of experiment: Antisporogonic activity against GFP expressing Plasmodium berghei ANKA infected in BALB/c mouse assessed as inhibition of appearance of oocysts in Anopheles gambiae level at 10 umol/kg, ip by microscopic analysis (reference value: 83.6%). The format is functional.
The subject of data set [3] is Plasmodium berghei. As to the kind of experiment: Antisporogonic activity against GFP expressing Plasmodium berghei ANKA infected in BALB/c mouse assessed as inhibition of appearance of oocysts in Anopheles gambiae level at 25 umol/kg, ip by microscopic analysis (reference value: 83.6%). The format is functional.
The subject of a further data set is Plasma. The data set is described as follows: Metabolic stability of the compound in 80% human plasma assessed as formation of primaquine and carboxyprimaquine metabolite after 3 days. The format is ADME, cell-free. The conditions noted are these: 72 h.
A short description of data set [4]: Intrinsic clearance in rat liver microsomes at 0.1 uM. The format is ADME. The conditions noted are these: read-out: CLH. A digest of the protocol:
(§1)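 Compound was incubated with rat liver microsomes at 37 °C. Half-life and in vitro intrinsic clearance (μL/min/mg protein) were determined, and in vivo hepatic extraction ratio was predicted from them.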
Background: Liver microsomes are a subcellular fraction often used to study metabolism.

Data set [5] can be described thus: Half life in rat liver microsomes at 0.1 uM. The format is ADME. The method in brief:
as §1

In data set [6] the test system is Plasmodium berghei. As to the kind of experiment: Antimalarial activity against GFP expressing Plasmodium berghei ANKA infected in C57Bl/6J mouse assessed as host survival at 30 mg/kg, ip qd for 5 days measured on day 5. The format is functional, organism-based. The arrangement: dose 30 mg/kg. A digest of the protocol: (§2)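 Male C57Bl/6J mice were infected with GFP-expressing P. berghei ANKA on day 0. From day 4, compound was given i.p. at 30 mg/kg b.w. once daily for 5 consecutive days. Parasitemia was monitored daily by microscopy and flow cytometry. Survival was followed to the end of the experiment, and adverse reactions were recorded.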

For the next data set, the system named is Mus musculus. The data set is described as follows: Toxicity in Plasmodium berghei ANKA infected C57Bl/6J mouse assessed as adverse reactions at 30 mg/kg, ip qd for 5 days measured on day 5. Set-up: dose 30 mg/kg, route intraperitoneal. The format is organism-based. To be noted: in vivo, 120 h. A digest of the protocol:
as §2

Data set [7] concerns Plasmodium berghei. As to the kind of experiment: Antimalarial activity against GFP expressing Plasmodium berghei ANKA infected in C57Bl/6J mouse assessed as reduction of parasitemia at 30 mg/kg, ip qd for 5 days measured on day 5. The format is functional, organism-based. The arrangement: dose 30 mg/kg. The method in brief:
as §2

For orientation: IC50 means the concentration at which inhibition is half-maximal. Usually inhibition in vivo stands for the relative decrease from the control value, in per cent. The term half-life denotes the time in which the quantity being followed falls by half. High values mean slow decline, low ones rapid decline.

The source made the active and inactive calls. No cut-off for these calls is given here.

On to `COc1cc(NC(C)CCCNC(=O)c2ccc(CO[C@H]3O[C@@H]4O[C@]5(C)CC[C@H]6[C@H](C)CC[C@@H]([C@H]3C)[C@@]46OO5)cc2)c2ncccc2c1` (stereo not given in full), for which the values for the IC50 in the data set with Plasmodium berghei [1], with Huh-7 and with Plasmodium falciparum were 67 nM, 73000 nM and 5.1 nM, respectively.

With `COc1cc(NC(C)CCCNCC[C@H]2O[C@@H]3O[C@]4(C)CC[C@H]5[C@H](C)CC[C@@H]([C@H]2C)[C@@]35OO4)c2ncccc2c1` (stereo not given in full), the values for the IC50 in the data set with Plasmodium berghei [1], in the data set on Huh-7 and in the data set with Plasmodium falciparum were greater than 1000 nM, 32800 nM and 9.3 nM, respectively.

Consider `COc1cc(NC(C)CCCN)c2ncccc2c1` (stereo not given) [PRIMAQUINE], for which the inhibition in vivo at 10 µmol/kg with Plasmodium berghei [2] came out at 35.5%. Also, in the data set on Plasmodium berghei [3], the inhibition in vivo at 25 µmol/kg came to 2.2%.

In the case of `COc1cc(NC(C)CCCNC2CCC3(CC2)OOC2(OO3)C3CC4CC(C3)CC2C4)c2ncccc2c1` (stereo not given), the inhibition in vivo at 10 µmol/kg in the data set with Plasmodium berghei [2] came to 36.4%. The inhibition in vivo at 25 µmol/kg in the data set with Plasmodium berghei [3] came out at 13.3%. The IC50 came out at 330 nM with Plasmodium berghei [1], 8200 nM in the data set on Huh-7 and 21.6 nM with Plasmodium falciparum.

`CCOC(=O)C1CCC2(CC1)OOC1(OO2)C2CC3CC(C2)CC1C3` (stereo not given): the IC50 with Plasmodium berghei [1] is greater than 10000 nM; in the data set on Plasmodium falciparum, 128 nM.

`COc1cc(NC(C)CCCNCC2CCC3(CC2)OOC2(OO3)C3CC4CC(C3)CC2C4)c2ncccc2c1` (stereo not given): the inhibition in vivo at 10 µmol/kg in the data set with Plasmodium berghei [2] was found to be 42.9%. For the same compound, the Stability entry with Plasma was “Stable”. Besides, the microsomal CLint at 0.1 µM in [4] came to 51.2 µL/min/mg. For the same compound, the inhibition in vivo at 25 µmol/kg in the data set on Plasmodium berghei [3] is 5.9%. For the same compound, the values for the IC50 in the data set with Plasmodium berghei [1], with Huh-7 and in the data set with Plasmodium falciparum were greater than 1000 nM, 5020 nM and 45.2 nM, respectively. The compound further returned a half-life at 0.1 µM in data set [5] of 27 min.

As for `C[C@@H]1CC[C@H]2[C@@H](C)C(=O)O[C@@H]3O[C@@]4(C)CC[C@@H]1[C@]32OO4` [ARTEMISININ], the IC50 with Plasmodium berghei [1] is greater than 10000 nM; in the data set on Plasmodium falciparum it was 8.2 nM.

Regarding `COc1cc(NC(C)CCCNC(=O)C[C@H]2O[C@@H]3O[C@]4(C)CC[C@H]5[C@H](C)CC[C@@H]([C@H]2C)[C@@]35OO4)c2ncccc2c1` (stereo not given in full), the IC50 was 523 nM in the data set with Plasmodium berghei [1] and 9.1 nM with Plasmodium falciparum.

Take `COc1cc(NC(C)CCCNC(=O)CC2CCC3(CC2)OOC2(OO3)C3CC4CC(C3)CC2C4)c2ncccc2c1` (stereo not given): the inhibition in vivo at 10 µmol/kg in the data set with Plasmodium berghei [2] worked out at 66.7%. For the same compound, the inhibition in vivo at 25 µmol/kg in the data set with Plasmodium berghei [3] stood at 11.4%. Further, the IC50 turned out to be 604 nM with Plasmodium berghei [1], 2570 nM with Huh-7 and 36.5 nM with Plasmodium falciparum.

Turning to `COc1cc(NC(C)CCCNCc2ccc(CO[C@H]3O[C@@H]4O[C@]5(C)CC[C@H]6[C@H](C)CC[C@@H]([C@H]3C)[C@@]46OO5)cc2)c2ncccc2c1` (stereo not given in full), the IC50 in the data set with Plasmodium berghei [1] worked out at 155 nM; with Plasmodium falciparum, 12.5 nM.

With `COc1cc(NC(C)CCCNC(=O)C2CCC3(CC2)OOC2(OO3)C3CC4CC(C3)CC2C4)c2ncccc2c1` (stereo not given), in the data set with Plasmodium berghei [2], the inhibition in vivo at 10 µmol/kg stood at 68.6%. Further, the outcome in the data set on Plasmodium berghei [6] and with Plasmodium berghei [7] was Active. Further, the Stability entry in the data set on Plasma is “Stable”. Further, in data set [4], the microsomal CLint at 0.1 µM was 133 µL/min/mg. In addition, the inhibition in vivo at 25 µmol/kg in the data set on Plasmodium berghei [3] came to 0%. Moreover, the Activity entry in the data set with Mus musculus is on record as “Non-toxic”. Also, the results for the IC50 with Plasmodium berghei [1], in the data set with Huh-7 and with Plasmodium falciparum were 538 nM, greater than 100000 nM and 21.1 nM, respectively. This compound also showed a half-life at 0.1 µM in data set [5] of 10 min.

(Values after ChEMBL document CHEMBL3108704, “Novel endoperoxide-based transmission-blocking antimalarials with liver- and blood-schizontocidal activities” (ACS Med Chem Lett, 2014).)
